According to the array DNA melting data of Ke et al. (doi:10.1101/2024.01.08.574731):

How the values were obtained:
[1] = folding enthalpy; higher = less favourable; fluorescence melt of hairpins on a sequencing array, two-state fit; settings: sodium 0.088 M
Method in brief: (§1)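 Hairpins were imaged by Cy3 fluorescence on a sequenced MiSeq flow cell with annealed Cy3 and quencher oligos, in 50 mM Na-HEPES pH 8.0, 25 mM NaCl, in 2.5 °C steps up to 60 °C. Bootstrapped two-state fits of normalised signals gave melting temperature and folding enthalpy. Four replicates were combined by inverse variance, and fitted temperatures were raised by 9.35 °C to match UV melts.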

[2] = melting temperature; fluorescence melt of hairpins on a sequencing array, two-state fit, raised by 9.35 °C to match UV melts; settings: sodium 0.088 M
Method in brief: as §1

Sequence	folding enthalpy [1]	Tm [2]
GACATGGGAAACTGTGTC ((((..(....)..))))	-28.2 kcal/mol	37.2 °C
GTATGAGGAAACCCATAC (((((.(....).)))))	-30.3 kcal/mol	35.3 °C
GGTCACCGAAAGGTACC (((.(((....))))))	-19.7 kcal/mol	47.1 °C
GGGGATGGAAACGTCTCC ((.((.(....).)).))	-26 kcal/mol	36.5 °C
GGGAACGAAAGTTTTCCC ((((((....)))..)))	-19.1 kcal/mol	35.5 °C
GACAGGGGAAACTCTGTC (((((.(....).)))))	-35 kcal/mol	48.1 °C
GAGCCCGAAAGGGTCTC ((((((....))).)))	-23.8 kcal/mol	59 °C
GAATGGGAAACCATTC ((((((....))))))	-37.9 kcal/mol	51.7 °C
GGGGTCGAAAGACGCCCC ((((((....)))..)))	-13 kcal/mol	60.2 °C
GATGCAGCGAAAGCTATC (((..(((....))))))	-9.06 kcal/mol	24.7 °C
GGTCTTGGAAACAAGGTC (..((((....))))..)	-12 kcal/mol	30.4 °C
GCGATGAGTCGC ((((....))))	-30.5 kcal/mol	54.8 °C
GGACAAGAAATTGTCC ((((((....))))))	-37.4 kcal/mol	55.3 °C
GGTTGGGGAAACCCAGCC ((.((((....)))).))	-42.9 kcal/mol	53.7 °C
GCTAACGAAAGTTTAAGC ((((((....)))..)))	-19 kcal/mol	35.5 °C
GTTTAGCGAAAGCTGAAC (((.(((....))).)))	-30.4 kcal/mol	51.3 °C
GATCTAGTCATAGATC ((((((....))))))	-38.4 kcal/mol	50 °C
GGGCAAGGAAACTCGCCC ((((.((....)).))))	-31.1 kcal/mol	50.7 °C
GTCCACGAAAGTGCAGAC ((((((....)))..)))	-16.5 kcal/mol	36.2 °C
GCAGTGGAAACACTGC ((((((....))))))	-32.9 kcal/mol	68.5 °C
GGCTTCGAAAGAAGAGCC ((((((....)))..)))	-21.8 kcal/mol	45.3 °C
GCTGTGCCGAAAGGCAGC (((..(((....))))))	-10.3 kcal/mol	48.7 °C
GCTCTTGCGAAAGCAAGC (((..(((....))))))	-8.63 kcal/mol	36.2 °C
GCTAGCCGAAAGGCGAGC (((.(((....))).)))	-30.9 kcal/mol	67.2 °C

Sequence	folding enthalpy [1]	Tm [2]
GATCGGATTGCCGATC ((((((....))))))	-28.7 kcal/mol	55 °C
GTACAGGCGAAAGCCTAC (((..(((....))))))	-8.61 kcal/mol	34.9 °C
GAGTACGGAAACGTACTC (((((((....)))))))	-42.5 kcal/mol	64 °C
GGTAAGCGAAAGCTAACC (((.(((....))).)))	-33.4 kcal/mol	50.1 °C
CGACTCGGAAACGATCG (((.(((....))))))	-31.8 kcal/mol	40.5 °C
GATCGTGGTCACGATC ((((((....))))))	-41.9 kcal/mol	57.7 °C
GCTTGTGGAAACACAAGC (((((((....)))))))	-39.9 kcal/mol	63.9 °C
GTGTACCGAAAGGTTCAC (((.(((....))).)))	-35.8 kcal/mol	53.1 °C
GCGATTGTCGC ((((...))))	-19.6 kcal/mol	48.2 °C
GATCTTGACTAAGATC ((((((....))))))	-44 kcal/mol	49 °C
CGTTACGGAAACGTCACG (((.(((....))).)))	-23.6 kcal/mol	44.5 °C
GCTAGTGGAAACACTGGC ((.((((....)))).))	-32.2 kcal/mol	51.7 °C
GGTGTGTCGAAAGACACC (((..(((....))))))	-10.2 kcal/mol	47.8 °C
GATCGATGGTTCGATC ((((((....))))))	-43 kcal/mol	51.2 °C
GTGTAGCCGAAAGGCCAC (((..(((....))))))	-17.3 kcal/mol	47 °C
GACACCGAAAGGTAAGTC ((((((....)))..)))	-20.2 kcal/mol	38.5 °C
GCCTACACGAAAGTGGGC (((..(((....))))))	-22.2 kcal/mol	50.5 °C
GATCGGCTTCCCGATC ((((((....))))))	-35.5 kcal/mol	56.4 °C
CGCGGACCTTCCGCG ((((((...))))))	-28.5 kcal/mol	69.2 °C
GTCGTCGAAAGACAGGAC ((((((....)))..)))	-18.3 kcal/mol	41 °C
GCCCCGCGAAAGCTGTGC ((.(.((....)).).))	-12.1 kcal/mol	30.4 °C
GGGGGTGGAAACACCCTC (.(((((....))))).)	-16.7 kcal/mol	64.5 °C
GAACTGGGAAACCAGTTC (((((((....)))))))	-40.7 kcal/mol	61.7 °C
GGTTGCGGAAACGTGACC (((..((....))..)))	-32.2 kcal/mol	48.8 °C

Sequence	folding enthalpy [1]	Tm [2]
GGGTCGCCGAAAGGCCCC (((..(((....))))))	-11.1 kcal/mol	46.4 °C
GGGAGCGAAAGCTCTCCC ((((((....)))..)))	-11.8 kcal/mol	52.2 °C
GATAGACGAAAGTCCATC (((.(((....))).)))	-13.3 kcal/mol	35.1 °C
GATTTGCCGAAAGGCATC (((..(((....))))))	-5.81 kcal/mol	21.9 °C
GCGGCTGCCGC ((((...))))	-31.2 kcal/mol	57.1 °C
GTGCCCCGAAAGGGTCAC (((.(((....))).)))	-34.6 kcal/mol	57.7 °C
GTAGTCCGAAAGGAATAC (((.(((....))).)))	-37.6 kcal/mol	49.7 °C
GATCACGACCGTGATC ((((((....))))))	-46.1 kcal/mol	63.6 °C
GCTGTGGAAACACAGC ((((((....))))))	-37.4 kcal/mol	68.7 °C
GCGCAGCGAAAGCCGAGC ((.(.((....)).).))	-9.37 kcal/mol	46.7 °C
TTCGAGAAATCGAA (((((....)))))	-12.4 kcal/mol	37.9 °C
GATCACCAAGTGATC ((((((...))))))	-36.8 kcal/mol	52.5 °C
GCCGACGGAAACACCGGC ((((..(....)..))))	-20.4 kcal/mol	43.9 °C
GGACGTCGAAAGACTTCC (((.(((....))).)))	-29.9 kcal/mol	48.1 °C
GATCTGCTAACAGATC ((((((....))))))	-37.1 kcal/mol	50.4 °C
GATCTTAACGAAGATC ((((((....))))))	-29.9 kcal/mol	40 °C
GGCCTTTCGAAAGAAGCC (((..(((....))))))	-29.9 kcal/mol	37.2 °C
GAAAGCCGAAAGGCCTTC (((.(((....))).)))	-14.4 kcal/mol	41.4 °C
GATCTTTCCCAAGATC ((((((....))))))	-33.4 kcal/mol	42.6 °C
GCAACCGAAAGGTCCTGC ((((((....)))..)))	-9.82 kcal/mol	27.9 °C
GTATCCGAAAGGATATAC ((((((....)))..)))	-13.8 kcal/mol	44.8 °C
CGTCTCGGAAACGAACG (((.(((....))))))	-23.4 kcal/mol	36.1 °C
GCGAACGGAAACGTCCGC (((.(((....))).)))	-40.2 kcal/mol	54.6 °C
GTGAACGAAAGTTCTCAC ((((((....)))..)))	-14.3 kcal/mol	35 °C

Sequence	folding enthalpy [1]	Tm [2]
GATCGATATATCGATC ((((((....))))))	-41 kcal/mol	56 °C
GCAGTCCGAAAGGAGTGC (((.(((....))).)))	-47.7 kcal/mol	65.8 °C
GTCGTGGGAAACCATGAC (((.(((....))).)))	-45.9 kcal/mol	52.5 °C
GTGTCTGGAAACAGATAC ((.((((....)))).))	-37.9 kcal/mol	46.1 °C
GATCGGCCCGCCGATC ((((((....))))))	-43.9 kcal/mol	68.3 °C
GAGTCGCGAAAGCGTCTC (((.(((....))).)))	-22.3 kcal/mol	54.7 °C
CGCGGAATAGTCCGCG ((((((....))))))	-25.5 kcal/mol	68.5 °C
GATCTGGAAGCAGATC ((((((....))))))	-37.8 kcal/mol	50.8 °C
GTTGGCGAAAGCCCGAAC ((((((....)))..)))	-9.07 kcal/mol	24.2 °C
GATCCGGTATCGGATC ((((((....))))))	-42.5 kcal/mol	63.5 °C
GATCTTCAGTAAGATC ((((((....))))))	-30.6 kcal/mol	40.7 °C
GATCAAGCTGTTGATC ((((((....))))))	-31.2 kcal/mol	42.7 °C
GACTGCGAAAGCATGTC ((((((....))).)))	-23.1 kcal/mol	54.5 °C
GTTTCACGAAAGTGTAAC (((.(((....))).)))	-24.6 kcal/mol	44.7 °C
GAAAGGCGAAAGCCATTC (((.(((....))).)))	-16.5 kcal/mol	41.4 °C
GTTACACGAAAGTGCAAC (((.(((....))).)))	-23.6 kcal/mol	44.7 °C
GATCGTAAGCACGATC ((((((....))))))	-36.4 kcal/mol	53.9 °C
GCGACGGTCGC ((((...))))	-28.4 kcal/mol	48.7 °C
GTGACTGAAAAGTCAC ((((((....))))))	-37.6 kcal/mol	61 °C
GCGGCGTCCCGC ((((....))))	-14.5 kcal/mol	56.7 °C
GATCACCTTAGTGATC ((((((....))))))	-39.1 kcal/mol	59.3 °C
